A word on the CC50: it is the concentration giving 50% cytotoxicity. What is called IC50 is the concentration that gives 50% inhibition. High values mean lower potency, low ones higher potency. For orientation: EC50 means the concentration that produces a half-maximal response. Low values mean an effect from little substance, high ones a need for much substance.

The values below come from ChEMBL document CHEMBL1144429, “Computational strategies in discovering novel non-nucleoside inhibitors of HIV-1 RT” (J Med Chem, 2005).

The structures appear in SMILES notation.

Assay [1] has as its system MT4. The assay is described as follows: Ratio of CC50 to that of EC50. Type of assay: functional, Homo sapiens. A digest of the protocol:
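Selectivity index is calculated as CC50/EC50. Both values come from the parallel MT-4 assays: cell viability for CC50 and protection from HIV-1-induced cytopathic effect for EC50.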

The test system of assay [2] is MT4. The assay is described as follows: Cytotoxic concentration required to reduce MT-4 cell viability. Type of assay: functional. The note with it: Homo sapiens. The method, boiled down: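 Viability of MT-4 cells was measured with compound alone, in parallel with the HIV-1 cytopathic-effect assay. CC50 is the concentration reducing MT-4 cell viability by 50%.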

Assay [3] addresses Human immunodeficiency virus type 1 reverse transcriptase (Human immunodeficiency virus 1, UniProt Q72547). In words: Concentration required to inhibit in vitro RNA-dependent DNA polymerase activity of reverse transcriptase. A digest of the protocol:
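Recombinant HIV-1 RT. RNA-dependent DNA polymerase activity was measured in vitro. IC50 is the concentration inhibiting this polymerase activity by 50%.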

Assay [4] deals with MT4. In words: Concentration required to reduce HIV-1-induced cytopathic effect in MT-4 cells. The format is functional, cell-based. The note with it: Homo sapiens. The method, boiled down:
(§1)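 MT-4 cells infected with HIV-1. The read-out is protection against virus-induced cytopathic effect. EC50 is the concentration giving a 50% reduction of the cytopathic effect. Uninfected MT-4 cytotoxicity was run in parallel.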
Background: Cytopathic effects are the visible damage that an infection or toxin causes in cultured cells.

Assay [5] has as its system MT4. The assay is described as follows: Concentration required to reduce HIV-1-induced cytopathic effect in MT-4 cells; NA = not active. The format is functional, cell-based, Homo sapiens. A digest of the protocol: as §1
Assay [6] deals with CCRF-CEM. In words: Concentration required to protect CEM cells against Mutant K103N Strain. The format is functional, cell-based. The note with it: Homo sapiens. The method, boiled down: (§2)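 CEM cell cultures were infected with mutant HIV-1 strains, each carrying a single NNRTI-resistance mutation in RT. EC50 is the concentration protecting CEM cells against HIV-induced cytopathogenicity by 50%.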

Assay [7] has as its system CCRF-CEM. In words: Concentration required to protect CEM cells against Mutant L100I Strain. The format is functional, cell-based. The note with it: Homo sapiens. A digest of the protocol:
as §2

The subject of assay [8] is CCRF-CEM. In words: Concentration required to protect CEM cells against Mutant E138K Strain. The note with it: Homo sapiens. Type of assay: functional, cell-based. A digest of the protocol: as §2
Assay [9] deals with MT4. In words: Compound was tested for inhibition of the cytopathic effects of HIV-1 (IIIB) in MT-4 cells. Type of assay: functional, cell-based. The note with it: Homo sapiens. The method, boiled down: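 HIV-1-induced cytopathic effect measured in MT-4 cell cultures. EC50 is the concentration reducing the cytopathic effect by 50%. Cytotoxicity in MT-4 cells was run in parallel.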

The test system of assay [10] is CCRF-CEM. The assay is described as follows: Concentration required to protect CEM cells against Mutant Y181C Strain. Type of assay: functional, cell-based. The note with it: Homo sapiens. The method, boiled down:
as §2

Assay [11] deals with CCRF-CEM. The assay is described as follows: Concentration required to protect CEM cells against Mutant Y188H Strain. The format is functional, cell-based. The note with it: Homo sapiens. The method, boiled down:
as §2

Consider `Oc1nc2cc(Cl)ccc2n1Cc1c(F)cccc1F`, for which the Ratio with MT4 [1] is recorded as over 14. The same molecule registered a CC50 with MT4 [2] of over 424 µM. For the same molecule, in [3], the midpoint of inhibition, the IC50, lay at 60 µM. The EC50 with MT4 [4] amounted to 29.6 µM.

On to `O=c1oc2ccc(Cl)cc2n1Cc1c(F)cccc1F`, for which the Ratio in the assay with MT4 [1] is over 91. The same molecule displayed a CC50 in the assay on MT4 [2] of over 382 µM. This molecule showed an IC50 in assay [3] of 20 µM. In the assay with MT4 [4], this molecule yielded an EC50 of 3.72 µM.

Regarding `CC(C)c1ccc(Cn2c(O)nc3ccc(Cl)cc32)cc1`, the Ratio in the assay on MT4 [1] is over 147. In the assay on MT4 [2], this molecule displayed a CC50 of over 415 µM. In assay [3], the IC50 is 16.2 µM. Further, the EC50 with MT4 [4] was determined as 2.83 µM.

With `Oc1nc2ccc(Cl)cc2n1Cc1c(Cl)cccc1Cl`, the Ratio in the assay with MT4 [1] was 83. For the same molecule, half-maximal cytotoxicity with MT4 [2] (CC50) was put at 315 µM. This molecule gave an IC50 in assay [3] of 7.5 µM. In addition, a half-maximal response with MT4 [4] (EC50) required 3.79 µM.

For `Oc1nc2ccc(Cl)cc2n1Cc1cccc2ccccc12`, the Ratio in the assay with MT4 [1] was 57. The molecule further came in with a cytotoxic concentration (CC50) in the assay with MT4 [2] of 50 µM. Besides, 12.7 µM corresponded to half-maximal inhibition in assay [3] (IC50). This molecule showed a half-maximal effective concentration (EC50) in the assay with MT4 [4] of 0.87 µM.

Consider `Oc1nc2ccc(Cl)cc2n1CC1CCCCC1`, for which the concentration for a half-maximal effect (EC50) result in the assay on MT4 [5] is “Not Active”. The molecule further yielded a 50% cytotoxic concentration (CC50) in the assay with MT4 [2] of 9.5 µM. In assay [3], this molecule showed a 50% inhibitory concentration (IC50) of 50 µM.

Turning to `Oc1nc2ccc(Cl)cc2n1Cc1ccc2ccccc2c1`, the Ratio in the assay with MT4 [1] is reported as over 64. In the assay on MT4 [2], this molecule came in with a CC50 of over 405 µM. In addition, the IC50 in assay [3] was determined as 5.2 µM. The same molecule displayed an EC50 with MT4 [4] of 6.35 µM.

Turning to `O=c1[nH]c2ccc(Cl)cc2n1Cc1c(F)cccc1F`, in the assay on MT4 [1], the Ratio is over 1766. Moreover, the EC50 with CCRF-CEM [6] is over 20 µM; with CCRF-CEM [7], 2 µM; in the assay with CCRF-CEM [8], 2.9 µM; with MT4 [9], 0.24 µM; in the assay with CCRF-CEM [10], over 20 µM; with MT4 [4] it was 0.24 µM. The EC50 in the assay on CCRF-CEM [11] was over 20 µM. In the assay on MT4 [2], this molecule came in with a CC50 of over 424 µM. 2.86 µM corresponded to half-maximal inhibition in assay [3] (IC50).

`Fc1cccc(F)c1C1SCc2nc3ccccc3n21` (configuration not stated) [THIAZOLOBENZIMIDAZOLE]: the Ratio in the assay on MT4 [1] was 45. Further, the EC50 in the assay on CCRF-CEM [6] stood at 15.6 µM; in the assay with CCRF-CEM [7], 3.12 µM; in the assay on CCRF-CEM [8] it was 1.73 µM; in the assay with MT4 [9] it was 1.39 µM; in the assay with CCRF-CEM [10], 13.8 µM; with MT4 [4], 1.1 µM. The molecule further showed an EC50 in the assay on CCRF-CEM [11] of 4.16 µM. In the assay on MT4 [2], this molecule showed a CC50 of 50 µM. Also, in assay [3], the IC50 was determined as 24.6 µM.
